Screens (PubChem BioAssay)
Compounds with a hit are over-represented: about 3.5% of the library has one in this group of screens.
DENV2 CPE rescue: inhibitors of DENV2 cytopathic effect | DENV2-infected cells, cytopathic effect rescue, plate reader | CPE inhibition, % at 9.99 µM | 350,000 compounds, 1.7% hits | AID 651640; in the data active means CPE inhibition above about 20%, passing the limit was not always enough; tested in BHK-21 cells;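 further: 0% = median of neutral control wells and 100% = median of positive control wells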
rRNA inh HTS: selective bacterial rRNA inhibition in E. coli | GFP signal change (wild-type ribosome), % (concentration not given with the values) | 350,000 compounds, 1.6% hits | E. coli WT GFP vs humanized-ribosome RFP mutants, fluorescence, 24 h; active compounds read low; DMSO median 0, no signal -100;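 active means significant combined selectivity score with lowered wild-type GFP, culture density cut under 30%, mutant RFP and density less affected; inactive means any of these conditions unmet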
Env fusion inh: inhibitors of HIV Env-mediated cell fusion | HeLa-JRFL Env/CEM21 cell fusion, luciferase | inhibition, % at 12.3 µM | 360,000 compounds, 1.1% hits | AID 651610;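 active means mean replicate inhibition score of at least 50 and every replicate individually at or above 50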;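 further: 0% = plate neutral controls and 100% = maraviroc near 300 nM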
PglD inh: blocks C. jejuni PglD acetyltransferase activity; inhibition, % at 12.5 µM; 360,000 compounds, 0.098% hits; AID 602405; purified PglD enzyme, DTNB colorimetric CoA detection; in the data active means inhibition above about 16%, passing the limit was not always enough
FN deposition inh: fibronectin deposition inhibition; AH1F fibroblasts, Alexa488-fibronectin deposition fluorescence, overnight; inhibition, % at 12.6 µM; 350,000 compounds, 0.086% hits; AID 743247;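 active means mean inhibition across replicates of 30% or more, regardless of how many single replicates reach that level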;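 further: positive control wells lacked labelled fibronectin entirely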
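Material: AH1F fibroblast monolayer depositing Alexa488-labelled fibronectin into matrix / Amount: 10000 AH1F cells per well / Signal: fluorescence 485/525 nm / Medium: DMEM, 2% serum / Compound: single dose, pinned / Incubation: 1 h cell adhesion before compound, then overnight fibronectin incubation / Reagent: Alexa488-FN, 24 nM final / Read-out: inhibition of fibronectin deposition signal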
PGC1a acetyl inh: modulators of PGC1a acetylation | U2OS PGC1a acetylation, AlphaScreen anti-acetyl-lysine; with virally co-expressed GCN5 acetyltransferase | inhibition, % at 15.6 µM | 350,000 compounds, 0.17% hits | AID 651687;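 active means every replicate shows inhibition of at least 40%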;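 further: 0% = neutral control wells and 100% = positive control wells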
* marks the source's active call; other numbers are inactive results; ? = inconclusive; . = no result shown; ! = a repeat was not active; [ ] = another dose, or the depositor's remark.

SMILES	DENV2 CPE rescue	rRNA inh HTS	Env fusion inh	PglD inh	FN deposition inh	PGC1a acetyl inh
CC=Cc1ccc2n(c1=O)C[C@H]1[C@H](CO)[C@@H](C(=O)NCC)[C@@H]2N1C(=O)Nc1cc(F)ccc1F (mixture of isomers)	-1.5	4.0	.	0.0	.	.
O=C(c1ccccc1)N1CC[C@H]2[C@H](CO)Nc3ccc(C#Cc4cccc(F)c4)cc3[C@H]21	63.6*	-1.7	.	-5.6	1.9	7.7
O=C(C[C@H]1C[C@H]2c3cc(NS(=O)(=O)c4ccccc4)ccc3O[C@H]2[C@H](CO)O1)N1CCOCC1	-0.4	1.0	-13.9[16.7 µM]	-0.2	5.0	6.3
O=C(CSc1nccn(-c2ccc(F)c(Cl)c2)c1=O)NC1CCCC1	21.7*	8.4	0.0	.	-3.2	.
Cc1cc(Br)ccc1Nc1nc(N)nc(N)c1N=O	-9.2	38.5	56.1*	-1.1	9.7	-3.0
O=C(Cc1cccs1)N1CCCC(c2nc3c(nnn3Cc3ccc(F)cc3)c(=O)[nH]2)C1 (centres undefined)	.	.	-22.6	-4.2	-2.3	-21.3
C[C@@H](NC(=O)C[C@H]1CC[C@@H]2[C@H](COC[C@@H](O)CN2C(=O)Nc2cccc(Cl)c2)O1)c1ccccc1	-2.0	-56.5	-44.0[16.7 µM]	2.2	-2.0	-1.4
O=C1/C(=C\c2cc(Cl)c(O)c(Cl)c2)SC(=S)N1Cc1ccccc1	-3.2	18.2	39.9	-9.7	-43.8	4.7
COc1ccc(OC)c(/C=C/C(=O)OCC(=O)Nc2cccc(C(C)=O)c2)c1	.	.	-1.9	.	1.3	.
C[C@@H]1CN([C@H](C)CO)C(=O)Cc2cc(NS(=O)(=O)c3ccc(F)cc3)ccc2O[C@@H]1CN(C)S(=O)(=O)c1ccccc1	-2.1	-1.2	-13.2[16.7 µM]	0.8	.	-5.5
COc1cc(Nc2ccn3nc(-c4ccc(F)cc4)cc3n2)cc(OC)c1OC	1.1	2.9	-15.8	3.8	-10.6	.
CN(C)C(=O)CCCc1nc(-c2ccc(Cl)cc2)no1	.	.	55.1*	-0.5	.	3.2
Cc1ccc(NC(=O)c2oc3ccccc3c2NC(=O)C2CCCO2)cc1C (centres undefined)	-5.7	-12.7	-51.0	.	1.2	-18.4
CN1C[C@H]2[C@@H](c3ccccc31)[C@@H](CO)N2C(=O)Nc1ccc(F)cc1	-18.9	-2.2	.	4.2	.	5.4
Cc1ccc(S(=O)(=O)Nc2ccc3c(c2)CC(=O)N([C@@H](C)CO)C[C@H](C)[C@@H](CN(C)C(=O)NC(C)C)O3)cc1	-2.9	1.9	.	1.8	.	8.3
O=C(NC(=S)NCc1ccc(-c2nc3ccccc3s2)cc1)c1ccco1	.	.	-18.4	.	11.1	.
COc1ccc(S(=O)(=O)N(C)C[C@@H]2Oc3ccc(NS(=O)(=O)c4c(C)noc4C)cc3C(=O)N([C@@H](C)CO)C[C@H]2C)cc1	.	2.5	6.3[16.7 µM]	3.8	-2.9	-9.1
C/C=C(\C)C(=O)Nc1cccc(C2=NOC3(C2)C[C@@H](C(N)=O)N(C(=O)c2ccccc2C(=O)c2ccccc2)C3)c1 (some centres undefined)	22.7*	-9.0	-32.6	1.5	-5.5	.
Cc1cc(C)cc(C(=O)NC(CC(N)=O)c2ccc(N3CCC(Cc4ccccc4)CC3)c([N+](=O)[O-])c2)c1 (centres undefined)	123.1*	6.7	-10.8	3.5	-5.9	.
Nc1ncnc2c(C3OC(CO)C(O)C3O)scc12 (centres undefined)	1.5	12.6	108.9*	.	6.9	14.0
C=CC[C@@H](CC(=O)N(CCO)Cc1ccccc1)C(=O)N[C@H](COC(=O)[C@@H](CC=C)Cc1ccc(F)cc1)Cc1ccccc1	-7.7	11.1	-10.1	0.8	-5.0	-6.3
NS(=O)(=O)c1ccc(NC(=O)c2ccc(S(=O)(=O)N3CCc4ccccc43)cc2)cc1	-3.8	-15.9	17.7	.	-1.9	2.0
COc1cccc(OC)c1OCC(=O)Nc1ccc(S(=O)(=O)N2CCCC2)cc1	12.8	-33.7*	6.9	-0.4	4.6	1.7
Cc1ccc(S(=O)(=O)N(C)C[C@H]2Oc3ncc(C#CC4(O)CCCC4)cc3C(=O)N([C@H](C)CO)C[C@H]2C)cc1	20.8*	-1.6	-11.8[16.7 µM]	0.8	-10.1	-5.3
CON(C)c1nc(OCCNC(=O)OCc2ccc(Cl)cc2C)nc(N(C)C)n1	.	.	150.3*	1.6	-8.3	-9.3
SMILES	DENV2 CPE rescue	rRNA inh HTS	Env fusion inh	PglD inh	FN deposition inh	PGC1a acetyl inh
O=C(N[C@@H]1C=C[C@H](CC(=O)N2CCc3ccccc3C2)O[C@@H]1CO)C1CCC1	98.1*	1.6	.	.	9.9	2.7
CCCC#Cc1ccc([C@@H]2[C@H](CO)N3CCCCN(CC4CCOCC4)C[C@@H]23)cc1	46.4*	6.0	.	-7.4	.	-13.0
O=C(c1ccc2c(c1)OCO2)N1CCCCN2[C@H](CO)[C@@H](c3ccc(-c4ccccc4)cc3)[C@@H]2C1	26.9*	-57.5	.	-11.9	.	-8.2
COc1ccc(-c2cnc3c(NC(C)=O)cc(-c4ccccc4OC)cn23)cc1OC	30.1*	-7.1	-1.5	-2.3	2.0	-16.5
COCCNC(=O)c1cc(S(=O)(=O)N(C)C2CCCCC2)ccc1Cl	?	1.9	57.5*	-3.6	14.4	3.5
COc1ccc2[nH]c3c(N4CCC(O)(c5cccc(C(F)(F)F)c5)CC4)ncnc3c2c1	.	.	100.1*	0.7	-10.2	-11.8
O=C(Nc1ccccc1)c1ccc(-c2ccc([N+](=O)[O-])cc2)o1	4.3	-10.9	-23.6	.	-15.9	.
CC1(C)CC(=O)C(C=NCC(N)=O)=C(O)C1	5.4	-22.6*	.	5.2	.	?
CC(C)NC(=O)Nc1ccc2c(c1)C(=O)N([C@H](C)CO)C[C@@H](C)[C@H](CN(C)C(=O)Nc1ccc(C(F)(F)F)cc1)O2	9.6	-3.5	5.7[16.7 µM]	3.2	.	4.6
O=C(N/N=C/c1ccc(Cl)cc1Cl)c1ccncc1	0.1	20.9	9.9	-1.6	-2.7	6.4
COc1cccc2sc(N(CCCN(C)C)C(=O)c3sc4ccccc4c3Cl)nc12	-0.4	-43.3*	.	-0.2	5.8	2.3
CC(=O)NC[C@H]1[C@@H](c2ccc(-c3ccccc3)cc2)[C@@H](CO)N1C(=O)C1CCC1	31.4*	-3.8	.	2.2	.	10.4
COCC(=O)N(C)C[C@@H]1Oc2ncc(-c3ccc(F)cc3)cc2C(=O)N([C@H](C)CO)C[C@H]1C	0.8	4.1	5.9[16.7 µM]	-4.0	.	-7.3
CN(CC(=O)Nc1cccc(F)c1)C(=O)CNS(=O)(=O)c1ccc(N(C)C)c([N+](=O)[O-])c1	89.5*	-1.4	6.3	.	2.0	.
C[C@@H]1CN([C@@H](C)CO)C(=O)c2cccc(NC(=O)Nc3ccccc3)c2O[C@H]1CN(C)C(=O)Nc1ccc(C(F)(F)F)cc1	-1.1	-0.5	40.9[16.7 µM]	4.9	.	-0.2
Cc1ccc(S(=O)(=O)N(C)C[C@H]2OCCCC[C@@H](C)Oc3ccc(NC(=O)NC(C)C)cc3C(=O)N([C@H](C)CO)C[C@@H]2C)cc1	72.4*	-7.3	-9.2[16.7 µM]	1.0	1.0	5.0
CC(C)NC(=O)Nc1ccc2c(c1)C(=O)N([C@H](C)CO)C[C@H](C)[C@@H](CN(C)C(=O)Nc1ccc(F)cc1)OCCCC[C@H](C)O2	-7.6	-1.2	-20.7[16.7 µM]	2.0	-5.5	3.4
Cc1ccc(N(C(=O)c2nsc(Cl)c2Cl)C(C(=O)NC2CCCC2)c2ccc(O)cc2)cc1C (centres undefined)	83.8*	-5.1	.	.	-8.8	.
CO[C@H]1CN(C)C(=O)c2cc(NC(=O)Cc3ccccc3)ccc2OC[C@H](C)NC[C@@H]1C	5.0	4.4	-1.2[16.7 µM]	-0.6	-17.2	8.9
